This excerpt belongs to a sample that is enriched for hits.
IDH1 R132H inh: inhibitors of human IDH1 R132H; hit rate 0.18% among 70,000; IDH1 R132H reductase, diaphorase/resazurin fluorescence, 60 min; AID 624101; inhibition, % at 10 µM; O75874; in the data active = inhibition above about 34%
Target sequence (O75874 whole entry R132H): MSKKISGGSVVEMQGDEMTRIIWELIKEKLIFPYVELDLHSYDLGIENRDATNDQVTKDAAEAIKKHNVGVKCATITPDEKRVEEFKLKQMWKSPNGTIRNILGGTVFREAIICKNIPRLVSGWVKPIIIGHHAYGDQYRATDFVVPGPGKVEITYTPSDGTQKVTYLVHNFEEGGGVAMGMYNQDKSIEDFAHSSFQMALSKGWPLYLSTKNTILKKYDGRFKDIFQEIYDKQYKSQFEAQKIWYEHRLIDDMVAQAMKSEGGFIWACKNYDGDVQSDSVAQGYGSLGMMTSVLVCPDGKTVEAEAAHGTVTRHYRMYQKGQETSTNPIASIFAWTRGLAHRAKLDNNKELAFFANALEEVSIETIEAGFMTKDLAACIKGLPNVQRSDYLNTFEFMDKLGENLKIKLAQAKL
Tcruzi prolif: blocks T. cruzi growth in NIH3T3 culture. T. cruzi beta-gal in NIH3T3, GalScreen luminescence, 90 h. inhibition, % at 8.34 µM. hit rate 5.9% among 77,000;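 active = mean inhibition above about 93%, with at least 55% of replicates each passing it, limit read from the data, passing the limit was not always enough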
KDM4C inh: blocks human GASC-1 (KDM4C) demethylase activity; Q9H3R0; GST-KDM4C 2-372, H3K9me3 peptide, LANCE TR-FRET; inhibition, % at 12.5 µM; hit rate 0.15% among 96,000;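 active = mean replicate inhibition above about 25%, with at least 55% of replicates also reaching it, limit read from the data, passing the limit was not always enough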
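System – N-terminal GST-fused human GASC-1 (KDM4C) fragment, residues 2-372 · Input – enzyme final amount 10 nM · Technique – LANCE TR-FRET, Eu antibody, ULight-streptavidin, EDTA, ex 340 nm, em 618/671 nm · Medium – HEPES buffer, pH 7.5, plus ascorbate · Incubation – enzyme reaction 30 min, then detection 60 min, both room temperature · Reagent – H3K9me3 peptide with Fe(II)/2OG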
A number is an active result; ! = a repeat was not active.

Screening C[C@@H]1CN([C@@H](C)CO)S(=O)(=O)c2ccc(C3=CCCC3)cc2O[C@H]1CN(C)C(=O)c1ccncc1 returned IDH1 R132H inh inactive, Tcruzi prolif inactive and KDM4C inh inactive.
`COc1cc(Cl)c(/C=N/NC(=O)c2ccc(C(=O)NO)cc2)c(Cl)c1OC` gave IDH1 R132H inh inactive.
CC(C)c1cn(CC[C@@H]2CC[C@H](N)[C@@H](CO)O2)nn1 was read as IDH1 R132H inh inactive, Tcruzi prolif inactive and KDM4C inh 38.3.
Screening COc1ccc(-c2ccc3c(c2)O[C@@H](CN(C)C(=O)c2ccccc2F)[C@@H](C)CN([C@@H](C)CO)S3(=O)=O)cc1 returned IDH1 R132H inh inactive, Tcruzi prolif inactive and KDM4C inh inactive.
For Cc1cc(NS(=O)(=O)c2ccc(Nc3nc(-c4ccc(O)cc4)cs3)cc2)no1 the results were IDH1 R132H inh 59.7.
Screening COc1ccc(OC)c(S(=O)(=O)N2CCC(C(=O)Nc3cccc(SC)c3)CC2)c1 returned IDH1 R132H inh inactive.
Screening COc1cc([N+](=O)[O-])ccc1NC(=O)CSc1nc(C)cc(C(F)(F)F)n1 returned IDH1 R132H inh inactive.
O=S(=O)(c1ccc(Cl)cc1)c1nc(-c2ccc(F)cc2)oc1NCc1cccnc1 was read as IDH1 R132H inh inactive.
`Fc1ccc(-c2ccc(C3[C@@H]4CN(Cc5ccccc5)C[C@H]3N4)cc2)cc1` (stereo not given in full) gave KDM4C inh 40.5!.
Screening Nc1ncnc(Sc2nc3ccccc3s2)c1[N+](=O)[O-] returned IDH1 R132H inh inactive.
Screening CCCNC(=O)N(C)C[C@@H]1Oc2cc(-c3cccnc3)ccc2S(=O)(=O)N([C@@H](C)CO)C[C@@H]1C returned IDH1 R132H inh inactive, Tcruzi prolif inactive and KDM4C inh 29.7.
`O=C(c1ccc2c(c1)OCO2)N1CCCCN2[C@H](CO)[C@H](c3ccc(-c4ccccc4)cc3)[C@@H]2C1` gave Tcruzi prolif inactive and KDM4C inh inactive.
`COCCNC(=O)C[C@@H]1C[C@H]2c3cc(N(C)C)ccc3O[C@H]2[C@H](CO)O1` gave IDH1 R132H inh inactive and KDM4C inh 38.8.
Screening CCn1c(SCC(=O)Nc2sc3c(c2C#N)CCCC3)nnc1-c1cccc(Cl)c1 returned IDH1 R132H inh inactive.
For CO[C@H]1CN(C)C(=O)c2ccc(NS(=O)(=O)c3cccc(F)c3)cc2OC[C@@H](C)N(Cc2cc(F)ccc2F)C[C@@H]1C the results were IDH1 R132H inh inactive and KDM4C inh inactive.
For COC(=O)C[C@H]1C[C@H]2c3cc(N(C)C)ccc3O[C@H]2[C@H](CO)O1 the results were IDH1 R132H inh inactive, Tcruzi prolif inactive and KDM4C inh 43.4.
For COc1ccc(-c2ccc([C@H]3[C@@H](C#N)N(C(=O)c4cccc(F)c4)[C@H]3CO)cc2)cc1 the results were Tcruzi prolif inactive and KDM4C inh inactive.
`COc1ccccc1S(=O)(=O)N(C)C[C@H]1Oc2cc(Br)ccc2S(=O)(=O)N([C@@H](C)CO)C[C@H]1C` gave KDM4C inh inactive.
For COc1ccc(S(=O)(=O)N(C)C[C@@H]2OCCCC[C@@H](C)Oc3ccc(NS(=O)(=O)c4ccc(C)cc4)cc3C(=O)N([C@@H](C)CO)C[C@H]2C)cc1 the results were Tcruzi prolif 101.6 and KDM4C inh inactive.
`Cc1ccccc1NC(=O)CN(c1ccc(Br)cc1)S(C)(=O)=O` gave IDH1 R132H inh inactive.
`C[C@H]1CCCCO[C@@H](CN(C)Cc2ccc(C(=O)O)cc2)[C@@H](C)CN([C@@H](C)CO)C(=O)c2cc(NC(=O)Nc3cccc4ccccc34)ccc2O1` gave IDH1 R132H inh inactive, Tcruzi prolif inactive and KDM4C inh inactive.
C[C@H]1CN([C@@H](C)CO)S(=O)(=O)c2ccc(-c3ccccc3)cc2O[C@@H]1CN(C)Cc1cccnc1 was read as Tcruzi prolif 116.2 and KDM4C inh inactive.
`C[C@@H]1CCCCO[C@@H](CN(C)C(=O)Nc2ccccc2)[C@H](C)CN([C@H](C)CO)C(=O)c2cc(NC(=O)Nc3ccc(C(F)(F)F)cc3)ccc2O1` gave KDM4C inh inactive.
C[C@@H]1CN([C@@H](C)CO)S(=O)(=O)c2ccc(-c3ccccc3)cc2O[C@H]1CN(C)Cc1cccnc1 was read as IDH1 R132H inh 66.2, Tcruzi prolif 103.2 and KDM4C inh inactive.
For N#C[C@H]1[C@H](c2ccc(C#CCC3CCCC3)cc2)[C@H](CO)N1C(=O)c1ccccn1 the results were Tcruzi prolif 104.0 and KDM4C inh inactive.
C/C=C/c1ccc2c(c1)O[C@@H](CN(C)CCC)[C@@H](C)CN([C@H](C)CO)S2(=O)=O was read as IDH1 R132H inh 52.8, Tcruzi prolif inactive and KDM4C inh 37.9.
For N#C[C@H]1[C@@H](c2ccc(C#CCC3CCCC3)cc2)[C@H](CO)N1C(=O)c1ccccn1 the results were Tcruzi prolif 100.8 and KDM4C inh inactive.
C[C@@H]1CN([C@@H](C)CO)C(=O)c2cccc(NS(C)(=O)=O)c2O[C@@H]1CN(C)S(=O)(=O)c1cccs1 was read as IDH1 R132H inh inactive, Tcruzi prolif inactive and KDM4C inh inactive.
Screening O=C(O)CN(c1ccc([N+](=O)[O-])cc1)S(=O)(=O)c1ccccc1 returned IDH1 R132H inh inactive.
C[C@H](CO)N1C[C@H](C)[C@H](CN(C)S(=O)(=O)c2cccs2)Oc2ncc(-c3cccc(F)c3)cc2C1=O was read as IDH1 R132H inh inactive, Tcruzi prolif inactive and KDM4C inh inactive.
COc1cccc(NC(=O)N(C)C[C@H]2Oc3cc(C#Cc4ccncc4)ccc3S(=O)(=O)N([C@H](C)CO)C[C@H]2C)c1 was read as IDH1 R132H inh inactive, Tcruzi prolif inactive and KDM4C inh inactive.
`CCCN1[C@@H]2c3ccc(-c4ccccc4)c(=O)n3C[C@@H]2[C@@H](CO)[C@@H]1C(=O)N[C@@H](C)c1ccccc1` gave Tcruzi prolif inactive and KDM4C inh inactive.
O=C(N/N=C/c1cn(Cc2ccccc2)c2ccccc12)c1ccccn1 was read as IDH1 R132H inh inactive.
Screening CC(C)NC(=O)N(C)C[C@H]1OCCCC[C@H](C)Oc2ccc(NC(=O)c3ccncc3)cc2C(=O)N([C@@H](C)CO)C[C@H]1C returned IDH1 R132H inh inactive, Tcruzi prolif inactive and KDM4C inh inactive.
C[C@@H]1CCCCO[C@H](CN(C)S(=O)(=O)c2ccccc2)[C@H](C)CN([C@@H](C)CO)C(=O)c2cc(NC(=O)CCCN(C)C)ccc2O1 was read as IDH1 R132H inh 89.0, Tcruzi prolif inactive and KDM4C inh inactive.
`CCCCCCCCN1C(=O)C(C(C)=O)=C(C)C1(C)O` (stereo not given) gave IDH1 R132H inh inactive.
`Cc1ncsc1CCSc1nc2ccccc2c(=O)n1-c1ccccc1` gave IDH1 R132H inh inactive.
Screening COCc1cn(CC[C@@H]2CC[C@H](NC(=O)CCN3CCCCC3)[C@@H](CO)O2)nn1 returned IDH1 R132H inh 67.9, Tcruzi prolif inactive and KDM4C inh 67.1.
Screening COCCNC(=O)C[C@H]1CC[C@@H]2[C@@H](COc3ccc(NC(C)=O)cc3C(=O)N2C)O1 returned Tcruzi prolif inactive and KDM4C inh inactive.
`COc1ccc(-c2ccc3c(c2)O[C@@H](CN(C)C(=O)Nc2ccccc2F)[C@@H](C)CN([C@@H](C)CO)S3(=O)=O)cc1` gave IDH1 R132H inh inactive, Tcruzi prolif inactive and KDM4C inh inactive.
For COc1cc(NC(=O)COc2cccc(C)c2C)ccc1-c1cc2ccccc2oc1=O the results were IDH1 R132H inh inactive.
